# Rows were chosen to be rich in hits. Some 3.5% of all compounds tested hit in one or more screens of this group.
# MrgX1 ag – activates human MrgX1 receptor signaling. Q96LB2. MrgX1-HEK293 cells, Fluo-4 calcium fluorescence, agonist mode; active compounds read high. B-score at 10 µM. 0.44% of 310,000 active;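 active = calcium response B-score plate-corrected fluorescence ratio at least 3 library SD, with starting fluorescence B-score inside 5 SD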
# Target sequence (Q96LB2 whole entry, looked up): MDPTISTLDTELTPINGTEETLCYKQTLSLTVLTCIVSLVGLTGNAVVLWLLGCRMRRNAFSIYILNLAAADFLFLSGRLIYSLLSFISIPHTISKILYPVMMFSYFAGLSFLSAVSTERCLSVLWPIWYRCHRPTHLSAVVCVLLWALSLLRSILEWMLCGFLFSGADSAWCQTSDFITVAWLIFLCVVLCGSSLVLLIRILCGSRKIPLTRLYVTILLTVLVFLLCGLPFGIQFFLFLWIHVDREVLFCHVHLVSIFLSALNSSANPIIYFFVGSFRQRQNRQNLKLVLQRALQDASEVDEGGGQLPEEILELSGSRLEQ
#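 times = overnight plating, then 30 min 37 °C plus 30 min room-temperature dye loading | assay system = stable human MrgX1 HEK293 cell line | input = fifteen thousand cells per well | signal = kinetic calcium dye fluorescence, Fluo-4 NW | dosing = compound delivered in addition one of three | read-out = B-scored fluorescence response ratio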
# RGS4 inh – inhibitors of human RGS4; AID 463165; HEK293 M3R/RGS4 inducible, Fluo-4 calcium flux; active compounds read high; triggered by carbachol at its EC20; B-score at 10 µM; 0.45% of 310,000 active; P49798;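 active = B-score, a plate-corrected calcium signal, over three deviations above library mean, with baseline fluorescence within five deviations of library mean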;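 note: RGS4 expression induced by doxycycline in cells with stable M3 receptor; B-score is computed from the integrated fluorescence ratio over baseline after carbachol; higher B-score means a larger calcium signal and so more RGS4 inhibition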
# Target sequence (P49798 whole entry, looked up): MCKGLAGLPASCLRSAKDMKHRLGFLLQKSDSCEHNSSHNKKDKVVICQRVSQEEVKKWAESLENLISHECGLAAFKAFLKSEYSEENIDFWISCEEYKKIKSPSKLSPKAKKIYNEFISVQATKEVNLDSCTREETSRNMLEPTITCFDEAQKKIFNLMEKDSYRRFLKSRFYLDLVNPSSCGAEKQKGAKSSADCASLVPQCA
# RGS4 act – potentiators or activators of RGS4 | HEK293 M3R/inducible RGS4, carbachol calcium flux Fluo4; active compounds read low | 0.92% of 310,000 active | B-score at 10 µM | AID 463111;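 active = B-score of the integrated calcium signal more than 4 SD below the library mean, with starting fluorescence not abnormally high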;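 note: negative B-score means reduced calcium response which marks RGS4 activation or potentiation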
#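 test system = HEK293 cells with stable M3R and inducible RGS4 | schedule = recording 10 s baseline at 1 Hz, 100 s post-agonist | technique = Fluo4-AM (2 µM) calcium-flux fluorescence, kinetic read | measure = Agonist-evoked peak-minus-minimum fluorescence over baseline, integrated ratio, B score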
# MrgX1 antag – antagonists of human MrgX1 receptor; Q96LB2; MRGX1-HEK293 calcium flux, Fluo-4, BAM8-22 antagonism; active compounds read low; B-score at 10 µM; 1.3% of 310,000 active; AID 588676;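 active = calcium-response B-score plate-corrected more than 3 library SD below zero, starting fluorescence within 5 deviations, no agonist response on first addition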;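 note: peak minus trough fluorescence over baseline after final BAM8-22 challenge near maximal dose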
# MrgX1 PAM – human MrgX1 positive allosteric modulation, primary screen. B-score at 10 µM. AID 588675. 0.63% of 310,000 active. Q96LB2. MrgX1-HEK293, Fluo-4 calcium flux, FDSS; active compounds read high;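 active = plate-corrected calcium response at least 3 library SD above typical, normal starting fluorescence, not activating the receptor alone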;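 note: compound read alongside a low EC10 to EC30 dose of BAM8-22 agonist; peak minus trough fluorescence over baseline measured at the second addition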
# RGS4 inh valid – RGS4 inhibitor validation; 65% of 1,700 active; calcium response, % at 10 µM; shares compounds with RGS4 inh; AID 492999; HEK293 M3R/RGS4, carbachol calcium Fluo-4 fluorescence; carbachol added at its EC20; 0 = buffer wells, 100 = carbachol control;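 active = duplicate-averaged calcium response above the buffer-only control mean plus 5 SD of those controls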;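 note: integrated fluorescence ratio F max minus min over baseline F0; higher response in RGS4-induced cells means RGS4 inhibition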
# M3R Ca ctr – checks RGS4 inhibitor effects in non-induced HEK293 M3R cells; 20% of 1,900 active; activity (percent), % at 10 µM; shares compounds with RGS4 inh; carbachol calcium Fluo-4; submaximal (EC20) carbachol stimulus; buffer wells 0%, carbachol control wells 100%; call rule not given here;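 note: RGS4 induction absent so cells express M3R without RGS4; higher means more calcium signal and flags a non-specific hit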
# RGS4 inh ctr2 – second counter-screen for RGS4 inhibitors: non-induced cells without carbachol; 22% of 1,900 active; calcium response (agonist-mode artifact), % at 10 µM; HEK293 M3R/RGS4 non-induced, Fluo-4 calcium, no carbachol; normalised: buffer wells 0%, carbachol wells 100%; AID 493001; shares compounds with RGS4 inh;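 active = duplicate-averaged calcium rise in uninduced cells above buffer wells' mean plus 5 SD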
# * = called active by the depositor; i = inactive; nt = no result given.
SMILES,MrgX1 ag,RGS4 inh,RGS4 act,MrgX1 antag,MrgX1 PAM,RGS4 inh valid,M3R Ca ctr,RGS4 inh ctr2
CC(=O)N/N=C(/C)c1ccc(NC(=O)c2csc(C)c2C)cc1,i,i,i,i,i,nt,nt,nt
CCc1ccc2c(Cl)c(C(=O)N/N=C/c3c[nH]c4ccccc34)sc2c1,i,4.78*,i,i,i,17.5%*,39.5%*,8.5%*
O=C(OCCN1CCCCC1)c1ccccc1Br,i,i,i,i,i,nt,nt,nt
Cc1ccccc1N1CC(C(=O)Nc2nnc(SCc3cccnc3)s2)CC1=O (centres undefined),i,i,i,i,i,nt,nt,nt
Cc1[nH]n(-c2ncc(-c3ccccc3)s2)c(=O)c1C(c1ccc(Cl)cc1)C(C#N)C#N (centres undefined),i,13.7*,i,-5.32*,i,70.5%*,i,52.5%*
CCOC(=O)N1CCc2c(sc3c2c(=O)n(Cc2ccccc2)c(=O)n3Cc2ccccc2F)C1,i,7.34*,i,i,i,56.5%*,33.5%*,i
COC(=O)c1cc2sccc2n1Cc1nc(-c2ccc(OC)cc2)oc1C,i,i,i,i,i,nt,nt,nt
CCC(=O)NC(c1ccccc1)c1c(OC(C)=O)ccc2ccccc12 (centres undefined),i,i,i,i,i,nt,45.0%*,7.0%*
Cn1cnnc1SCC(=O)N1N=C(c2ccc(Cl)cc2)CC1c1ccco1 (centres undefined),i,i,i,i,i,nt,nt,nt
Cc1ccc(-c2cc(-c3ccccc3)nc(N/N=C/c3cccnc3)n2)cc1,i,i,i,i,i,nt,nt,nt
CC12CCC(=O)N1C(C(=O)Nc1nc3ccc(S(C)(=O)=O)cc3s1)CS2 (centres undefined),i,i,i,i,i,nt,nt,nt
CC1=NOC(=O)/C1=C/c1ccc(O)c(Br)c1,38.2*,9.07*,i,i,i,30.5%*,i,67.5%*
Nc1nnnn1/N=C/c1ccccc1OCc1ccc(Cl)cc1,i,i,i,i,i,nt,nt,nt
Cc1ccc(S(=O)(=O)C2CS(=O)(=O)CC2O)cc1 (centres undefined),i,i,i,i,i,nt,nt,nt
COc1nc2ccccc2c(=O)n1OCC(C)C,i,i,i,i,i,nt,nt,nt
CC(=O)CCc1oc2ccc([N+](=O)[O-])cc2c1-c1ccc(C)o1,i,i,i,i,i,nt,nt,nt
Cc1c(C(C)NC(=O)c2cc(COc3cccc4cnccc34)on2)cnn1C (centres undefined),i,i,i,i,i,nt,nt,nt
O=C1c2ccccc2C(=O)C1c1ccc(O)cc1,i,i,i,i,i,nt,nt,nt
CCOc1ccc(-c2c(C(=O)N/N=C/c3ccc(C)cc3)nnn2-c2nonc2N)cc1,i,i,i,i,i,i,i,i
CN(C)c1oc(-c2ccccc2[N+](=O)[O-])nc1C#N,i,10.8*,i,i,i,5.0%*,i,i
N#CC(C#N)=C(Nc1ccc(F)cc1)SCc1cccc(Br)c1,i,i,i,i,i,nt,nt,nt
CC(C)NC(=O)c1cc2cc(Br)ccc2oc1=O,i,i,i,i,i,nt,nt,nt
O=C(O)c1ccccc1SCC(=O)N1c2ccccc2Sc2ccccc21,i,i,i,i,i,nt,nt,nt
O=C(C1=C(O)C(=O)N(Cc2ccco2)C1c1cccc(O)c1)c1ccco1 (centres undefined),i,4.67*,i,i,i,5.5%*,i,i
COc1ccc(-c2sc3ccccc3c2C#CCO)cc1,i,i,i,i,i,i,i,i
SMILES,MrgX1 ag,RGS4 inh,RGS4 act,MrgX1 antag,MrgX1 PAM,RGS4 inh valid,M3R Ca ctr,RGS4 inh ctr2
CCCCC1=CC2=C(c3ccco3)C(=O)C(C)(OC(=O)c3ccc(OC)cc3)C(=O)C2=CN1c1ccc(OC)cc1 (centres undefined),i,5.33*,i,i,i,7.0%*,i,i
CC(C)c1ccc(OCC(=O)NC(C)c2ccccc2)cc1 (centres undefined),i,i,i,i,i,nt,nt,nt
Cc1cc(N2CCN(c3ccccc3Cl)CC2)n2cc(-c3ccccc3)nc2n1,i,5.95*,i,i,i,27.5%*,i,i
Cc1ccc(-n2c(C)nnc2SCC(=O)N2CCc3ccccc3C2)cc1C,i,i,i,i,i,nt,nt,nt
O=C(NN=C1CCCC1)c1[nH]c2ccc(Br)cc2c1-c1ccccc1,i,13.3*,i,i,i,16.5%*,i,i
O=C(NCc1ccco1)Nc1ccc2nsnc2c1,i,6.45*,i,i,i,i,i,i
COc1ccc(S(=O)(=O)N2CCC(C(=O)N3CCN(c4ccccc4OC)CC3)CC2)cc1,i,i,i,i,i,nt,nt,nt
O=Cc1cn(CC(O)Cn2cc(C=O)c3ccccc32)c2ccccc12,i,i,i,i,i,nt,nt,nt
Cc1ccc(/C=N/NC(=O)NC23CC4CC(CC(C4)C2)C3)o1,i,i,i,i,i,nt,nt,nt
CCc1noc(C)c1C(=O)Nc1nc(-c2ccc(OC)c(OC)c2)cs1,i,i,i,i,i,nt,nt,nt
O=C1NC(c2ccc(-c3ccccc3[N+](=O)[O-])o2)C(C(=O)c2ccc(F)cc2)C(O)(C(F)(F)F)N1 (centres undefined),i,i,i,i,i,nt,31.5%*,7.5%*
Cn1cc(/C=C/c2cc[n+](C)cc2)c2cc(F)ccc21,i,i,i,i,i,nt,nt,nt
CCNC(=S)N(CCc1c(C)[nH]c2ccc(C)cc12)Cc1cccs1,i,i,i,i,i,nt,nt,nt
COc1ccc(OC)c(-c2csc(N(CC3CCCO3)C(=O)C3CCCCC3)n2)c1 (centres undefined),i,7.18*,i,i,i,24.0%*,i,i
Cc1cnc(C(=O)OCC(=O)Nc2ccc(Oc3ccccc3)cc2)cn1,i,i,i,i,i,nt,nt,nt
O=C(NCC(c1ccco1)N1CCc2ccccc2C1)c1c(F)cccc1F (centres undefined),i,i,i,i,i,nt,nt,nt
CCc1ccc(OCCNC(=O)c2ccccc2SCc2ccc(F)cc2)cc1,i,i,i,i,i,nt,nt,nt
C=CCn1nc([N+](=O)[O-])nc1Sc1cccc2cccnc12,i,6.15*,i,i,i,30.5%*,i,i

# Source: PubChem
